The source of these data is the array DNA melting data of Ke et al. (doi:10.1101/2024.01.08.574731).

Data set [1] is described as follows: melting temperature; fluorescence melt of hairpins on a sequencing array, two-state fit, raised by 9.35 °C to match UV melts. As to conditions: sodium 0.088 M. In short, it runs like this: (§1)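 Cy3 signals were normalised both to pre-quench Cy3 and to control constructs. They came from library hairpins carrying annealed Cy3 and quencher oligos on a sequenced MiSeq flow cell, imaged in 50 mM Na-HEPES pH 8.0, 25 mM NaCl, in 2.5 °C steps up to 60 °C. Bootstrapped two-state fits gave melting temperature and folding enthalpy, and four replicates were combined by inverse variance. Fitted temperatures were then raised by 9.35 °C to match UV melts.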

The nature of data set [2]: folding enthalpy; higher = less favourable; fluorescence melt of hairpins on a sequencing array, two-state fit. As to conditions: sodium 0.088 M. In short, it runs like this: as §1

Turning to CGGTAGCGGAAACGCCCG (((..(((....)))))), the Tm in data set [1] was found to be 48.7 °C. Also, in data set [2], the folding enthalpy is -23.4 kcal/mol.
Consider CGGTCGCGGAAACGCCCG (((..(((....)))))), for which the Tm in data set [1] was found to be 47.1 °C. The folding enthalpy in data set [2] was -20.9 kcal/mol.
Turning to CGGTCGGAAACGAACCG ((((((....))).))), the Tm in data set [1] was 51.6 °C. In addition, in data set [2], the folding enthalpy was -33.3 kcal/mol.
The like results for CGGTCGGAAACGAATCCG ((((((....)))..))) were, in that order, 37 °C and -25.8 kcal/mol.
As for CGGTCGGAAACGACCCG ((((((....))).))), the Tm in data set [1] amounted to 51.5 °C. Also, in data set [2], the folding enthalpy was -10 kcal/mol.
In the case of CGGTCGGAAACGAGCCCG ((((((....)))..))), the Tm in data set [1] is 37.5 °C. In data set [2], the folding enthalpy was -14 kcal/mol.
For the sequence CGGTGCCGGAAACGGCCG (((..(((....)))))), the Tm in data set [1] was 47.5 °C. In data set [2], the folding enthalpy is -9.28 kcal/mol.
For CGGTTCGGAAACGACCCG (((.(((....))).))), the Tm in data set [1] is 50 °C. The folding enthalpy in data set [2] is -33 kcal/mol.
The like results for CGGTTCGGAAACGACCG (((.(((....)))))) were, in that order, 50.6 °C and -35.6 kcal/mol.
As to CGTAAGCGGAAACGCACG (((..(((....)))))), the Tm in data set [1] worked out at 41.8 °C. In addition, the folding enthalpy in data set [2] is -22.6 kcal/mol.
The corresponding values for CGTACCCGGAAACGGACG (((..(((....)))))) are 31.8 °C and -12.3 kcal/mol.
The corresponding values for CGTACGGAAACGTCACG ((((((....))).))) are 38.4 °C and -22.6 kcal/mol.
CGTACGGAAACGTGTACG ((((((....)))..))): in data set [1], the Tm was found to be 41.5 °C. In data set [2], the folding enthalpy is -25.2 kcal/mol.
For CGTACGGAAACGTTCACG ((((((....)))..))), the Tm in data set [1] is 39 °C. Moreover, the folding enthalpy in data set [2] was -18.6 kcal/mol.
The corresponding values for CGTATCGGAAACGAAACG (((.(((....))).))) are 42.5 °C and -37.5 kcal/mol.
The corresponding values for CGTCACGGAAACGTAACG (((.(((....))).))) are 41.6 °C and -43.1 kcal/mol.
As for CGTCACGGAAACGTCACG (((.(((....))).))), in data set [1], the Tm came out at 39.3 °C. For the same sequence, the folding enthalpy in data set [2] is -19.8 kcal/mol.
On to CGTCAGCGGAAACGCACG (((..(((....)))))), for which, in data set [1], the Tm was 40.6 °C. For the same sequence, in data set [2], the folding enthalpy is -15.4 kcal/mol.
The corresponding values for CGTCCCGGAAACGGACG (((.(((....)))))) are 53.2 °C and -27.7 kcal/mol.
CGTCCGGAAACGGAAACG ((((((....)))..))): the Tm in data set [1] came to 40.5 °C. Also, the folding enthalpy in data set [2] was -20.9 kcal/mol.
The corresponding values for CGTCCGGAAACGGAACG ((((((....))).))) are 49.9 °C and -24.9 kcal/mol.
The corresponding values for CGTCCGGAAACGGACACG ((((((....)))..))) are 42.9 °C and -8.11 kcal/mol.
With CGTCCGGAAACGGCCACG ((((((....)))..))), in data set [1], the Tm came out at 33.1 °C. The folding enthalpy in data set [2] was -13 kcal/mol.
For CGTCCGGAAACGGCTACG ((((((....)))..))), the Tm in data set [1] stood at 34 °C. For the same sequence, the folding enthalpy in data set [2] is -12.6 kcal/mol.
Consider CGTCCGGAAACGGTACG ((((((....))).))), for which the Tm in data set [1] came to 48.1 °C. For the same sequence, the folding enthalpy in data set [2] is -25.7 kcal/mol.
Regarding CGTCCGGAAACGGTCACG ((((((....)))..))), the Tm in data set [1] was 35.2 °C. Moreover, the folding enthalpy in data set [2] was -13.9 kcal/mol.
Take CGTCGGCGGAAACGCACG (((..(((....)))))): the Tm in data set [1] came out at 46.1 °C. Also, the folding enthalpy in data set [2] is -18.3 kcal/mol.
The like results for CGTCTCCGGAAACGGACG (((..(((....)))))) were, in that order, 37.8 °C and -14.7 kcal/mol.
In the case of CGTCTCGGAAACGAACG (((.(((....)))))), in data set [1], the Tm stood at 36.1 °C. Further, the folding enthalpy in data set [2] is -23.4 kcal/mol.
The like results for CGTCTCGGAAACGACACG (((.(((....))).))) were, in that order, 35.5 °C and -31.2 kcal/mol.
As for CGTCTCGGAAACGATACG (((.(((....))).))), in data set [1], the Tm stood at 42.9 °C. The folding enthalpy in data set [2] was -38 kcal/mol.
The corresponding values for CGTCTGAAAAGACG (((((....))))) are 55.2 °C and -29.4 kcal/mol.
Take CGTGCCGGAAACGGGACG (((.(((....))).))): the Tm in data set [1] worked out at 62.9 °C. Moreover, in data set [2], the folding enthalpy is -37.6 kcal/mol.
As for CGTGCGGAAACGCAGACG ((((((....)))..))), the Tm in data set [1] is 47.4 °C. In addition, in data set [2], the folding enthalpy is -15.7 kcal/mol.
As to CGTGCGGAAACGCCCACG ((((((....)))..))), in data set [1], the Tm is 38.2 °C. In addition, the folding enthalpy in data set [2] was -22.4 kcal/mol.
On to CGTGCGGAAACGCGCACG ((((((....)))..))), for which the Tm in data set [1] turned out to be 64 °C. Further, the folding enthalpy in data set [2] is -34.2 kcal/mol.
Turning to CGTGCGGAAACGCGGACG ((((((....)))..))), the Tm in data set [1] amounted to 47 °C. In addition, the folding enthalpy in data set [2] was -19.2 kcal/mol.
